Assay results collected from several papers.
Protocols differ between the studies behind these lines.
Target: STE20-like serine/threonine-protein kinase (SLK, Homo sapiens, UniProt Q9H2G2)

| SMILES | assay | setting | endpoint | result |
| --- | --- | --- | --- | --- |
| CCCCC(=O)Nc1ccc(-c2ccc3ncn(CCC)c(=O)c3c2)cn1 | binding, competition with immobilised ligand | 0.5 µM | remaining binding | 100% |
| C=CC(=O)N1CCC([C@@H]2CCNc3c(C(N)=O)c(-c4ccc(Oc5ccccc5)cc4)nn32)CC1 | enzyme activity, inhibitor | 1 µM | inhibition | 0% |
| C[C@H]1CC[C@H](n2c3cnccc3c3cnc(Nc4ccc5c(n4)CCN(C(=O)CO)C5)nc32)CC1 | binding, competition with immobilised ligand | 1 µM | remaining binding | 78% |
| C#Cc1cc(-c2cc(Nc3nc(N[C@@H](C)c4ccc(F)cn4)ncc3Cl)n[nH]2)ccc1C=O | enzyme activity, inhibitor | 0.2 µM | inhibition | 54.5% |
| C[C@]1(O)CCCN(c2nc(Nc3ccc(S(=O)(=O)N[C@H]4CC[C@H](CN5CCN(c6ccc(C7CCC(=O)NC7=O)cc6F)CC5)CC4)cc3Cl)ncc2C(F)(F)F)C1 (some centres unmarked) | binding, competition with immobilised ligand | 1 µM | remaining binding | 100% |
| CN1CCN(C(=O)c2ccc(NC(=O)Nc3ccc(N(C)c4ccnc(Nc5ccc(CS(C)(=O)=O)cc5)n4)cc3)cc2)CC1 | binding, competition with immobilised ligand | 1 µM | remaining binding | 8.9% |
| CNS(=O)(=O)c1ccc(Nc2ncc(C(F)(F)F)c(N3CCC[C@](C)(O)C3)n2)c(C)c1 | binding, competition with immobilised ligand | 1 µM | remaining binding | 96% |
| CC#CC(=O)N1CCC[C@H]1c1nc(-c2ccc(C(=O)Nc3ccccn3)cc2)c2c(N)nccn12 | enzyme activity, inhibitor | 1 µM | inhibition | 0% |
